Source: ChEMBL document CHEMBL3627639, “Structure-activity relationships of amide-phosphonate derivatives as inhibitors of the human soluble epoxide hydrolase” (Bioorg Med Chem, 2015)
Converted amounts (≈) assume the structure as drawn.

Legend:
[1] = target: T1, Bifunctional epoxide hydrolase 2 (Homo sapiens, UniProt P34913); assay: Inhibition of recombinant human sEH expressed in baculovirus infected insect Sf9 cells using CMNPC as substrate assessed as 6-methoxy-2-naphthadehyde level after 10 mins by fluorescence assay
T1 sequence (P34913 whole entry): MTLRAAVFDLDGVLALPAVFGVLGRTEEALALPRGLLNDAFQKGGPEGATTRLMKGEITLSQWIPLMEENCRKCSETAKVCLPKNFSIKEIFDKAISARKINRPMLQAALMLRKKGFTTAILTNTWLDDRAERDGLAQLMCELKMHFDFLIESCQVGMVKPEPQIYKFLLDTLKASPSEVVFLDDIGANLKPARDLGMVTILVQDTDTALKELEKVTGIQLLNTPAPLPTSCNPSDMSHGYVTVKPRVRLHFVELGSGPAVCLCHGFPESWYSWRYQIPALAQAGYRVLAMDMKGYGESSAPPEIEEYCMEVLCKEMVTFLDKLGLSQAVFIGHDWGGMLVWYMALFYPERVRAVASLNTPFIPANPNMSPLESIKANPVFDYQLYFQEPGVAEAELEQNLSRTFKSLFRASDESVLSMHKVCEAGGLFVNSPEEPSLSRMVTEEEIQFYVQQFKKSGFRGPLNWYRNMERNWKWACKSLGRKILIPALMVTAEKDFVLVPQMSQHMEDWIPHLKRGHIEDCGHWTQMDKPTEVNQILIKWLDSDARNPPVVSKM
Method in brief: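 Recombinant human sEH (6xHis-tagged, expressed in Sf9 cells, tag removed with TEV protease, purified by metal affinity then anion exchange; 1 nM) preincubated with compound in DMSO for 10 min in 25 mM Bis–Tris/HCl pH 7.0 at 30 °C. CMNPC substrate added (5 µM). 6-Methoxy-2-naphthaldehyde read at ex 330/em 465 nm over 10 min. IC50 by regression of ≥5 points; mean of three runs.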

[2] = Aqueous solubility of the compound in sodium phosphate buffer at pH 7.4 at 25 +/- 1.5 degC by light scattering method; format: physicochemical
Method in brief: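 Compound stock in DMSO added at varied concentrations to 0.1 M sodium phosphate pH 7.4, final DMSO:buffer 5:95 (v/v). Turbidity read as OD at 650 nm at 25 ± 1.5 °C. Signal-to-noise ≥2 counted as insoluble. Mean of three separate measurements.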

| IC50 [1] | solubility kinetic [2] | SMILES |
| --- | --- | --- |
| 45 nM | – | CCOP(=O)(OCC)C(Nc1ccc(CNC(=O)C23CC4CC(CC(C4)C2)C3)cc1)c1ccccc1 (stereo not given) |
| 130 nM | – | CCOP(=O)(OCC)C(Nc1ccc(CNC(=O)C23CC4CC(CC(C4)C2)C3)cc1)c1ccc(C)cc1 (stereo not given) |
| 192 nM | – | CCOP(=O)(OCC)C(Nc1ccc(CNC(=O)C23CC4CC(CC(C4)C2)C3)cc1)c1ccc(C(C)(C)C)cc1 (stereo not given) |
| 199 nM | – | CCOP(=O)(OCC)C(Nc1ccc(CNC(=O)C23CC4CC(CC(C4)C2)C3)cc1)c1ccc(OC)cc1 (stereo not given) |
| 230 nM | – | CCOP(=O)(OCC)C(Nc1ccc(CNC(=O)C23CC4CC(CC(C4)C2)C3)cc1)c1ccc(C(=O)OC)cc1 (stereo not given) |
| 120 nM | – | CCOP(=O)(OCC)C(Nc1ccc(CNC(=O)C23CC4CC(CC(C4)C2)C3)cc1)c1ccc(F)cc1 (stereo not given) |
| 108 nM | – | CCOP(=O)(OCC)C(Nc1ccc(CNC(=O)C23CC4CC(CC(C4)C2)C3)cc1)c1ccc(C#N)cc1 (stereo not given) |
| 185 nM | – | CCOP(=O)(OCC)C(Nc1ccc(CNC(=O)C23CC4CC(CC(C4)C2)C3)cc1)c1ccncc1 (stereo not given) |
| 69 nM | – | CCOP(=O)(OCC)C(Nc1ccc(CNC(=O)C23CC4CC(CC(C4)C2)C3)cc1)C(=O)c1ccccc1 (stereo not given) |
| 186 nM | – | CCOP(=O)(OCC)C(Nc1ccc(CNC(=O)C23CC4CC(CC(C4)C2)C3)cc1)c1ccc2ccccc2c1 (stereo not given) |
| 21 nM | – | CCOP(=O)(OCC)C(Nc1ccc(CNC(=O)C23CC4CC(CC(C4)C2)C3)cc1)C1CC1 (stereo not given) |
| 46 nM | – | CCOP(=O)(OCC)C(Nc1ccc(CNC(=O)C23CC4CC(CC(C4)C2)C3)cc1)C1CCCCC1 (stereo not given) |
| 58 nM | – | CCCC(Nc1ccc(CNC(=O)C23CC4CC(CC(C4)C2)C3)cc1)P(=O)(OCC)OCC (stereo not given) |
| 5.1 nM | 125 µM (≈ 61.3 µg/mL) | CCOP(=O)(OCC)C(Nc1ccc(CNC(=O)C23CC4CC(CC(C4)C2)C3)cc1)C(C)(C)C (stereo not given) |
| 41 nM | – | CCOP(=O)(OCC)C(CC(C)(C)C)Nc1ccc(CNC(=O)C23CC4CC(CC(C4)C2)C3)cc1 (stereo not given) |
| 30 nM | – | CC(C)(C)C(Nc1ccc(CNC(=O)C23CC4CC(CC(C4)C2)C3)cc1)P(=O)(OCC(F)(F)F)OCC(F)(F)F (stereo not given) |
| 6.7 nM | – | CC(C)OP(=O)(OC(C)C)C(Nc1ccc(CNC(=O)C23CC4CC(CC(C4)C2)C3)cc1)C(C)(C)C (stereo not given) |
| 26 nM | – | CCCCOP(=O)(OCCCC)C(Nc1ccc(CNC(=O)C23CC4CC(CC(C4)C2)C3)cc1)C(C)(C)C (stereo not given) |

| IC50 [1] | solubility kinetic [2] | SMILES |
| --- | --- | --- |
| 16 nM | – | CC(C)COP(=O)(OCC(C)C)C(Nc1ccc(CNC(=O)C23CC4CC(CC(C4)C2)C3)cc1)C(C)(C)C (stereo not given) |
| 42 nM | – | CC(C)(C)C(Nc1ccc(CNC(=O)C23CC4CC(CC(C4)C2)C3)cc1)P(=O)(OCc1ccccc1)OCc1ccccc1 (stereo not given) |
| 0.96 nM | 78 µM (≈ 39.4 µg/mL) | CCOP(=O)(OCC)C(Nc1ccc(CNC(=O)NC23CC4CC(CC(C4)C2)C3)cc1)C(C)(C)C (stereo not given) |
| 3.8 nM | – | CC(C)(C)C(Nc1ccc(CNC(=O)NC23CC4CC(CC(C4)C2)C3)cc1)P(=O)(OCC(F)(F)F)OCC(F)(F)F (stereo not given) |
| 1.7 nM | – | CC(C)OP(=O)(OC(C)C)C(Nc1ccc(CNC(=O)NC23CC4CC(CC(C4)C2)C3)cc1)C(C)(C)C (stereo not given) |
| 3 nM | – | CCCCOP(=O)(OCCCC)C(Nc1ccc(CNC(=O)NC23CC4CC(CC(C4)C2)C3)cc1)C(C)(C)C (stereo not given) |
| 1.8 nM | – | CC(C)COP(=O)(OCC(C)C)C(Nc1ccc(CNC(=O)NC23CC4CC(CC(C4)C2)C3)cc1)C(C)(C)C (stereo not given) |
| 2.6 nM | – | CC(C)(C)C(Nc1ccc(CNC(=O)NC23CC4CC(CC(C4)C2)C3)cc1)P(=O)(OCc1ccccc1)OCc1ccccc1 (stereo not given) |
| 23 nM | – | CCOP(=O)(OCC)C(Nc1ccc(CNC(=O)C2CCCCC2)cc1)C(C)(C)C (stereo not given) |
| 24 nM | – | CCOP(=O)(OCC)C(Nc1ccc(CNC(=O)c2ccc(OC(F)(F)F)cc2)cc1)C(C)(C)C (stereo not given) |
| 3 nM | – | CCOP(=O)(OCC)C(Nc1ccc(CNC(=O)C2CCc3ccccc3C2)cc1)C(C)(C)C (stereo not given) |
| 17 nM | – | CCOP(=O)(OCC)C(Nc1ccc(CNC(=O)c2ccc3cc(O)ccc3c2)cc1)C(C)(C)C (stereo not given) |
| 37 nM | – | CCOP(=O)(OCC)C(Nc1ccc(NC(=O)C23CC4CC(CC(C4)C2)C3)cc1)C(C)(C)C (stereo not given) |
| 8.2 nM | – | CCOP(=O)(OCC)C(Nc1ccc(CCNC(=O)C23CC4CC(CC(C4)C2)C3)cc1)C(C)(C)C (stereo not given) |
| 43 nM | – | CCOP(=O)(OCC)C(Nc1ccc(CCC(=O)NC23CC4CC(CC(C4)C2)C3)cc1)C(C)(C)C (stereo not given) |
| 1.9 nM | 62 µM (≈ 31.3 µg/mL) | CCOP(=O)(OCC)C(Nc1ccc(CNC(=O)CC23CC4CC(CC(C4)C2)C3)cc1)C(C)(C)C (stereo not given) |
| 3.4 nM | 78 µM (≈ 38.7 µg/mL) | CCOP(=O)(OCC)C(Nc1ccc(CNC(=O)Cc2ccc3ccccc3c2)cc1)C(C)(C)C (stereo not given) |
| > 1000 nM | – | CCOP(=O)(OCC)C(Nc1ccc(COC(=O)C23CC4CC(CC(C4)C2)C3)cc1)C(C)(C)C (stereo not given) |
